{"source": "paper PMC9159088", "about": "(Chemical Science, 2022)", "key": {"Huh7 xenograft tumors": {"test_system": "Huh7 xenograft tumors", "assay": "Mice xenograft model of HCC", "assay_type": "in vivo, NOD-SCID mice", "conditions": "30 mg kg−1 ip. twice a week"}, "Serum biochemistry assay": {"assay": "Serum biochemistry assay", "assay_type": "in vivo, NOD-SCID mice", "conditions": "30 mg kg−1 ip. twice a week", "how_it_was_run": "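Huh7 cells (5 × 106) implanted subcutaneously into left and right flanks of NOD-SCID mice. From day 7 after inoculation, test compound or reference drug given ip at 30 mg kg−1 twice a week for 34 days; bodyweight monitored. Serum AST, ALT, total bilirubin, creatinine and BUN measured for hepatorenal toxicity; significance set at P < 0.05.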"}, "[1]": {"molecular_target": "T1, human Golgi α-mannosidase II (α-hGMII) (Homo sapiens, UniProt Q16706)", "T1 sequence (Q16706 1-1144)": "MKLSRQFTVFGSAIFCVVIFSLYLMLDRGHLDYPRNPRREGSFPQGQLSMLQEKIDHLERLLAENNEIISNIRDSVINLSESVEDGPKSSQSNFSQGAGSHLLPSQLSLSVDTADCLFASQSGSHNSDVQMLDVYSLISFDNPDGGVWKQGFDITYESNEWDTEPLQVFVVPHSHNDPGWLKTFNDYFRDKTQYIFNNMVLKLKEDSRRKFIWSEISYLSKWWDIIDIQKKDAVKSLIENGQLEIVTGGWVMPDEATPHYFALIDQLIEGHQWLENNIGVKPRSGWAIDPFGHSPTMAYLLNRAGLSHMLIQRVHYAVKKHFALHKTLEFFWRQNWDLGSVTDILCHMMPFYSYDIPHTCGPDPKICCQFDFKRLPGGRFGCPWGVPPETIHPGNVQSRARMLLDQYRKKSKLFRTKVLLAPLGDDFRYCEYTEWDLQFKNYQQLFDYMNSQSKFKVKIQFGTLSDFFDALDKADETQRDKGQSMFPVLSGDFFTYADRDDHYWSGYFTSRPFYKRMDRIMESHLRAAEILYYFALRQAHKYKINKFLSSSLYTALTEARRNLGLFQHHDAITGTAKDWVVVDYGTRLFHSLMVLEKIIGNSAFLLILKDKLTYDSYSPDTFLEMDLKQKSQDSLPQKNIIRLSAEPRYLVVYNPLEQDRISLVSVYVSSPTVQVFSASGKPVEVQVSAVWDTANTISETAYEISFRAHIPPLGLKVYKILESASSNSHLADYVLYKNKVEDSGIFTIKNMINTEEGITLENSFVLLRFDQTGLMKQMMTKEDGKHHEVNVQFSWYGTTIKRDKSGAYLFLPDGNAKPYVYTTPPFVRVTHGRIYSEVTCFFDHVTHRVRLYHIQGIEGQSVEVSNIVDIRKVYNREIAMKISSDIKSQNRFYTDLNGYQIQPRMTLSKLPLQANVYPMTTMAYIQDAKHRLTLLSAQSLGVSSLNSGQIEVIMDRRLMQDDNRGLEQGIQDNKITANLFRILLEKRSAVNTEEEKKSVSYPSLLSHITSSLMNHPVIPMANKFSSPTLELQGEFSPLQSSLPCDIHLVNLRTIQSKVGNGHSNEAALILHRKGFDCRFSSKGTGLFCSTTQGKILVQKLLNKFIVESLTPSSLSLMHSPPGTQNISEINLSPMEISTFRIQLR", "assay": "4-MU-based enzyme inhibition study, wild-type α-hGMII", "assay_type": "biochemical", "conditions": "SI = (α-hLM Ki)/(α-hGMII Ki), Man-α-4MU substrate"}, "α-hGMII": {"molecular_target": "T2, α-hGMII (Homo sapiens, UniProt Q16706)", "T2 sequence (Q16706 1-1144)": "T1 sequence (Q16706 1-1144)", "assay": "Glycan-based", "assay_type": "biochemical", "conditions": "SI = (α-hLM IC50)/(α-hGMII IC50), oligosaccharide substrates", "how_it_was_run": "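The substrate for human Golgi α-mannosidase II was 2-aminobenzamide-labelled GlcNAcMan5GlcNAc2 (GlcNAcMan5-2AB), with LNnT-2AB as internal standard. Enzyme, substrate and test compound (0, 0.3, 0.1, 0.03 μM) were incubated 24 h at 37 °C. Remaining substrate was measured by UPLC fluorescence as the peak area ratio of substrate to internal standard. Ki was taken from a Lineweaver–Burk plot. SI used lysosomal α-mannosidase IC50, run the same way with Man5-2AB substrate and NA2-2AB standard.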"}, "[2]": {"test_system": "human normal fibroblast (08C0015)", "assay": "Cell based selectivity assay", "conditions": "08C0015, 24 h treatment"}}, "data": [{"compound": "CNC(=O)c1cc(Oc2ccc(NC(=O)Nc3ccc(Cl)c(C(F)(F)F)c3)cc2)ccn1", "note": "[Sorafenib, sorafenib]", "values": [{"measurement": "signs of harm / body weight during treatment", "setting": "Huh7 xenograft tumors", "result": "neither mice injected with 8b-3 nor sorafenib exhibited signs of harm or decreased body weight"}, {"measurement": "tumor growth compared to the control", "setting": "Huh7 xenograft tumors; P < 0.05", "result": "significant reduction in tumor growth"}, {"measurement": "side effects (hepatotoxicity and nephrotoxicity)", "setting": "Serum biochemistry assay", "result": "no serious side effects including hepatotoxicity and nephrotoxicity were observed"}]}, {"compound": "O[C@H]1[C@H]2[C@H](O)CCCN2C[C@H]1O", "note": "[sw, swainsonine]", "values": [{"measurement": "SI: selectivity index", "setting": "[1]", "result": 4.6}, {"measurement": "SI: selectivity index (glycan based)", "setting": "α-hGMII", "result": 5}, {"measurement": "increase of relative intensity of overall Man2-9GlcNAc compared to the control group", "setting": "[2]", "result": "about 5 fold"}]}]}
